Series [1] in a line: Mean residence time in Sprague-Dawley rat at 10 mg/kg, po. It is filed as ADME, organism-based. Also on record: dose 10 mg/kg, route oral. The settings on record: in vivo. In short, it runs like this: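 Male Sprague-Dawley rats were given a single oral dose of 10 mg/kg. Serum concentration-time profiles were followed, and pharmacokinetic parameters, including mean residence time and clearance, were derived from them.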

The test system of series [2] is Mycobacterium tuberculosis. As to the kind of experiment: Antitubercular activity against Mycobacterium tuberculosis H37Rv assessed as growth inhibition after […] by agar microdilution method. It is filed as functional.
The subject of a further series is Cryptococcus neoformans. Put plainly: Antifungal activity against Cryptococcus neoformans CDRI isolate assessed as growth inhibition after 24 to 48 hrs by microbroth dilution method. In kind it is functional. Summed up: (§1)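 Broth microdilution susceptibility testing following NCCLS guidelines (reference standard M27-A for yeasts), run against a panel of bacterial and fungal strains.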
In general terms: Broth dilution looks for growth in wells or tubes with falling amounts of substance.

The test system of another series is Aspergillus fumigatus. Put plainly: Antifungal activity against Aspergillus fumigatus isolated from patient assessed as growth inhibition after 72 to 96 hrs by microbroth dilution method. In kind it is functional. Summed up:
as §1

A further series deals with Sporothrix schenckii. Put plainly: Antifungal activity against Sporothrix schenckii isolated from patient assessed as growth inhibition after 72 to 96 hrs by microbroth dilution method. It is filed as functional. In short, it runs like this: as §1
Series [3] can be described thus: Selectivity index, ratio of CC50 for African green monkey Vero cells to MIC for Mycobacterium tuberculosis H37Rv. In kind it is functional.
Series [4] has as its system Trichophyton mentagrophytes. Put plainly: Antifungal activity against Trichophyton mentagrophytes isolated from patient assessed as growth inhibition after 72 to 96 hrs by microbroth dilution method. It is filed as functional. Summed up:
as §1

A further series deals with Klebsiella pneumoniae. As to the kind of experiment: Antibacterial activity against Klebsiella pneumoniae ATCC 27736 assessed as growth inhibition after 24 hrs by microbroth dilution method. It is filed as functional. As to conditions: ATCC 27736, 24 h. In short, it runs like this: as §1
The test system of another series is Pseudomonas aeruginosa. As to the kind of experiment: Antibacterial activity against Pseudomonas aeruginosa ATCC BAA427 assessed as growth inhibition after 24 hrs by microbroth dilution method. In kind it is functional. As to conditions: ATCC BAA427, 24 h. Summed up:
as §1

Series [5] can be described thus: Cytotoxicity against African green monkey Vero cells after 24 hrs by MTS assay. It is filed as cell-based. The settings on record: chlorocebus sabaeus.
In the next series the test system is Candida albicans. Put plainly: Antifungal activity against Candida albicans isolated from patient assessed as growth inhibition after 24 to 48 hrs by microbroth dilution method. It is filed as functional. In short, it runs like this:
as §1

The next series has as its system Escherichia coli. As to the kind of experiment: Antibacterial activity against Escherichia coli ATCC 9637 assessed as growth inhibition after 24 hrs by microbroth dilution method. In kind it is functional. The settings on record: W. In short, it runs like this:
as §1

A further series relates to Candida parapsilosis. As to the kind of experiment: Antifungal activity against Candida parapsilosis ATCC 22019 assessed as growth inhibition after 24 to 48 hrs by microbroth dilution method. In kind it is functional. The settings on record: Lodderomyces parapsilosis. Summed up:
as §1

The next series deals with Staphylococcus aureus. Put plainly: Antibacterial activity against Staphylococcus aureus ATCC 25923 assessed as growth inhibition after 24 hrs by microbroth dilution method. In kind it is functional. As to conditions: ATCC 25923, 24 h. In short, it runs like this: as §1

The structures appear in SMILES notation. In brackets after ≈: the same amount, converted by molar mass. Where only a bound is given, the exact number is not on record here.

Broadly, the MRT is the average time that molecules of a dose stay in the body. In series [1], `Cc1cnn(CC/C=C/c2ccc(OCc3ccc(Br)cc3)cc2)c1` registered a mean residence time MRT of 7.17 h.
The same measure, in the same setting: the result for `C(=C\c1ccc(OCc2ccccc2)cc1)/CCn1cnc2ccccc21` reads 3.22 h.
By MIC is commonly meant the least concentration at which growth counts as inhibited. For `c1cc(OCCN2CCCCC2)ccc1COc1ccc(C(Nn2cnnc2)C2CC2)cc1` (stereo not given), the MIC in series [2] came to 50 µg/mL (≈ 112 µM).
What is called CC50 is the concentration giving 50% cytotoxicity. Consider `c1ccc2sc(SC(c3ccc(OCc4ccc(OCCN5CCCCC5)cc4)cc3)C3CC3)nc2c1` (stereo not given), for which the MIC in [2] is 3.12 µg/mL (≈ 5.88 µM); in the series on Cryptococcus neoformans, 50 µg/mL (≈ 94.2 µM); with Aspergillus fumigatus it was 25 µg/mL (≈ 47.1 µM); in the series on Sporothrix schenckii, 12.5 µg/mL (≈ 23.6 µM); in [4], 6.25 µg/mL (≈ 11.8 µM); in the series with Klebsiella pneumoniae, greater than 50 µg/mL. In addition, the MIC in the series with Pseudomonas aeruginosa was greater than 50 µg/mL; in the series on Candida albicans, 6.25 µg/mL (≈ 11.8 µM); in the series with Escherichia coli, greater than 50 µg/mL; in the series on Candida parapsilosis it was greater than 50 µg/mL; in the series with Staphylococcus aureus, 12.5 µg/mL (≈ 23.6 µM). Moreover, in series [3], the “Selectivity Index” value came out at 32.2. This compound registered a CC50 at 24 h in series [5] of 100 µg/mL (≈ 188 µM).
For the compound `c1ccc2sc(NC(c3ccc(OCc4ccc(OCCN5CCCCC5)cc4)cc3)C3CC3)nc2c1` (stereo not given), in series [2], the minimum inhibitory concentration (MIC) is 12.5 µg/mL (≈ 24.3 µM).
Still for that read-out and setting: the result for `Cc1cnn(C(c2ccc(OCc3ccc(Br)cc3)cc2)C2CC2)c1` (stereo not given) reads greater than 50 µg/mL.
In the case of `CC1(C)S[C@@H]2[C@H](NC(=O)[C@H](N)c3ccccc3)C(=O)N2[C@H]1C(=O)O` [AMPICILLIN], the MIC was 50 µg/mL (≈ 143 µM) in the series on Klebsiella pneumoniae, greater than 50 µg/mL in the series with Pseudomonas aeruginosa, 3.12 µg/mL (≈ 8.93 µM) in the series on Escherichia coli and 0.04 µg/mL (≈ 0.114 µM) with Staphylococcus aureus.
In the case of `O=[N+]([O-])c1cn(CC/C=C/c2ccc(OCc3ccc(F)cc3)cc2)cn1`, the MIC in series [2] was 50 µg/mL (≈ 136 µM).
Still for that read-out and setting: for `c1ccc2[nH]c(SC(c3ccc(OCc4ccc(OCCN5CCCCC5)cc4)cc3)C3CC3)nc2c1` (stereo not given) the value was greater than 50 µg/mL.
As to `OC(c1ccc(OCc2ccc(OCCN3CCCCC3)cc2)cc1)C1CC1` (stereo not given), the MIC in [2] was found to be 3.12 µg/mL (≈ 8.18 µM). For the same compound, in series [3], the “Selectivity Index” value is listed as greater than 10. For the same compound, the CC50 at 24 h in series [5] was greater than 50 µg/mL.
With `c1ccc(COc2ccc(C(C3CC3)n3cnc4ccccc43)cc2)cc1` (stereo not given), the MIC in series [2] came out at 12.5 µg/mL (≈ 35.3 µM).
Same read-out and setting: the result for `CC[C@@H](CO)NCCN[C@@H](CC)CO` [ETHAMBUTOL] reads 2 µg/mL (≈ 9.79 µM); that for `Clc1ccc(COc2ccc(/C=C/CCn3nnc4ccccc43)cc2)cc1`, greater than 12.5 µg/mL.
In the case of `COc1ccc(COc2ccc(C(C3CC3)n3ccnc3)cc2)cc1` (stereo not given), the MIC in series [2] amounted to 12.5 µg/mL (≈ 37.4 µM); in the series on Cryptococcus neoformans, 50 µg/mL (≈ 150 µM); in the series with Aspergillus fumigatus, 6.25 µg/mL (≈ 18.7 µM); in the series with Sporothrix schenckii, 3.12 µg/mL (≈ 9.33 µM); in [4] it was 3.12 µg/mL (≈ 9.33 µM); in the series with Klebsiella pneumoniae, 25 µg/mL (≈ 74.8 µM). In addition, the MIC is 50 µg/mL (≈ 150 µM) in the series with Pseudomonas aeruginosa; 25 µg/mL (≈ 74.8 µM) in the series on Candida albicans; greater than 50 µg/mL in the series with Escherichia coli; 50 µg/mL (≈ 150 µM) with Candida parapsilosis; 25 µg/mL (≈ 74.8 µM) with Staphylococcus aureus.
In the case of `C(=C\c1ccc(OCc2ccccc2)cc1)/CCSc1nc2ccccc2[nH]1`, the MIC in series [2] was greater than 25 µg/mL.
Same read-out and setting: for `COc1ccc(COc2ccc(/C=C/CCSc3nc4ccccc4[nH]3)cc2)cc1` the value was greater than 12.5 µg/mL.
Regarding `Clc1ccccc1C(c1ccccc1)(c1ccccc1)n1ccnc1` [CLOTRIMAZOLE], the MIC in the series on Cryptococcus neoformans stood at 0.25 µg/mL (≈ 0.725 µM); with Aspergillus fumigatus, 8 µg/mL (≈ 23.2 µM); with Sporothrix schenckii, 4 µg/mL (≈ 11.6 µM); in [4], 2 µg/mL (≈ 5.8 µM); with Candida albicans, 0.25 µg/mL (≈ 0.725 µM); in the series on Candida parapsilosis it was 1 µg/mL (≈ 2.9 µM).
On to `ClCC/C=C/c1ccc(OCc2ccc(OCCN3CCCCC3)cc2)cc1`, for which, in series [2], the MIC was determined as 4.46 µg/mL (≈ 11.2 µM).
The compound `C(=C\c1ccc(OCc2ccccc2)cc1)/CCSc1nc2ccccc2s1` displayed an MRT in series [1] of 6.02 h.
For `c1ccc(COc2ccc(C(C3CC3)n3ccnc3)cc2)cc1` (stereo not given), the MIC in series [2] worked out at 12.5 µg/mL (≈ 41.1 µM).
The compound `c1ccc(COc2ccc(C(Nc3nc4ccccc4s3)C3CC3)cc2)cc1` (stereo not given) showed an MRT in [1] of 7.9 h.
On to `CCCCSc1nc2ccccc2n1CC/C=C/c1ccc(OCc2ccccc2)cc1`, for which the MIC in series [2] was greater than 12.5 µg/mL.
The same measure, in the same setting: the result for `NNC(=O)c1ccncc1` [ISONIAZID] reads 0.025 µg/mL (≈ 0.182 µM); that for `c1ccc(COc2ccc(C(C3CC3)n3cncn3)cc2)cc1` (stereo not given), greater than 12.5 µg/mL.
Still for that read-out and setting: the result for `Clc1ccc(COc2ccc(C(C3CC3)n3cncn3)cc2)cc1` (stereo not given) reads 12.5 µg/mL (≈ 36.8 µM); that for `C(=C\c1ccc(OCc2ccccc2)cc1)/CCn1cncn1`, greater than 25 µg/mL.
Still for that read-out and setting: for `COc1ccc(COc2ccc(C(C3CC3)n3cnc4ccccc43)cc2)cc1` (stereo not given) the value was greater than 12.5 µg/mL; for `O=[N+]([O-])c1cn(C(c2ccc(OCc3ccc(F)cc3)cc2)C2CC2)cn1` (stereo not given), 12.5 µg/mL (≈ 34 µM); for `Cc1cnn(C(c2ccc(OCc3ccccc3Cl)cc2)C2CC2)c1` (stereo not given), 12.5 µg/mL (≈ 35.4 µM).
`c1ccc(COc2ccc(C(Nn3cnnc3)C3CC3)cc2)cc1` (stereo not given): in series [2], the MIC is greater than 12.5 µg/mL.
With `Clc1ccc(COc2ccc(/C=C/CCn3cnc4ccccc43)cc2)cc1`, in [2], the MIC was determined as 6.25 µg/mL (≈ 16.1 µM).
Consider `Fc1ccc2nc(NC(c3ccc(OCc4ccc(OCCN5CCCCC5)cc4)cc3)C3CC3)sc2c1` (stereo not given), for which the MIC in series [2] worked out at 6.25 µg/mL (≈ 11.8 µM). For the same compound, in series [3], the “Selectivity Index” value is 0.78. For the same compound, in [5], the CC50 at 24 h amounted to 4.93 µg/mL (≈ 9.27 µM).
Consider `Brc1ccc(COc2ccc(C(C3CC3)n3cncn3)cc2)cc1` (stereo not given), for which the MIC in [2] amounted to 25 µg/mL (≈ 65.1 µM).
With `OC(Cn1cncn1)(Cn1cncn1)c1ccc(F)cc1F` [FLUCONAZOLE], the MIC in series [2] is 2.83 µg/mL (≈ 9.22 µM); with Cryptococcus neoformans it was 2 µg/mL (≈ 6.53 µM); with Aspergillus fumigatus it was greater than 32 µg/mL; with Sporothrix schenckii it was 4 µg/mL (≈ 13.1 µM); in series [4] it was 16 µg/mL (≈ 52.2 µM); with Candida albicans it was 1 µg/mL (≈ 3.27 µM). For the same compound, the MIC in the series on Candida parapsilosis came out at 0.5 µg/mL (≈ 1.63 µM).
Take `Brc1ccc(COc2ccc(/C=C/CCn3cncn3)cc2)cc1`: in series [2], the MIC was determined as 4.78 µg/mL (≈ 12.4 µM).
Regarding `c1ccc2oc(NC(c3ccc(OCc4ccc(OCCN5CCCCC5)cc4)cc3)C3CC3)nc2c1` (stereo not given), the MIC in series [2] was 6.25 µg/mL (≈ 12.6 µM); in the series with Cryptococcus neoformans, 50 µg/mL (≈ 100 µM); in the series on Aspergillus fumigatus, greater than 50 µg/mL; in the series on Sporothrix schenckii it was 25 µg/mL (≈ 50.2 µM); in series [4], 12.5 µg/mL (≈ 25.1 µM); in the series with Klebsiella pneumoniae it was greater than 50 µg/mL. For the same compound, the MIC in the series on Pseudomonas aeruginosa is greater than 50 µg/mL; in the series on Candida albicans, 12.5 µg/mL (≈ 25.1 µM); with Escherichia coli, greater than 50 µg/mL; in the series with Candida parapsilosis, 50 µg/mL (≈ 100 µM); with Staphylococcus aureus it was 25 µg/mL (≈ 50.2 µM). In addition, the “Selectivity Index” value in [3] is reported as 1.87. In addition, in [5], the CC50 at 24 h was found to be 11.7 µg/mL (≈ 23.5 µM).
Regarding `c1ccc2c(c1)ncn2C(c1ccc(OCc2ccc(OCCN3CCCCC3)cc2)cc1)C1CC1` (stereo not given), the MIC in [2] stood at 12.5 µg/mL (≈ 26 µM).
On to `O=[N+]([O-])c1cnc(NC(c2ccc(OCc3ccccc3)cc2)C2CC2)s1` (stereo not given), for which the MIC in series [2] was greater than 25 µg/mL.

For the origin of these results see ChEMBL document CHEMBL2440028, “Identification of 1-[4-Benzyloxyphenyl)-but-3-enyl]-1H-azoles as New Class of Antitubercular and Antimicrobial Agents” (ACS Med Chem Lett, 2013).
